Assay results: ChEMBL document CHEMBL4265971, “Modified carbazoles destabilize microtubules and kill glioblastoma multiform cells” (Eur J Med Chem, 2018)
Calls of active or inactive are those of the source. No cut-off for these calls is given here.

Legend:
T98G [1] = test: Cytotoxicity against human T98G cells after 72 hrs by WST-1 assay; format: functional, cell-based
Summary of the method: (§1)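 Viability read with WST-1 72 h after treatment with increasing concentrations; DMSO vehicle 0.1% final. T98G and HepG2 grown in DMEM/10% FBS/pen-strep at 37 °C, 5% CO2. Patient-derived GBM cells (WHO grade IV; proneural, classical, mesenchymal) grown in NeuroCult NSA with B-27, 20 ng/mL EGF and 20 ng/mL FGF2. EC50 from curve fit, reported only when extrapolable. Mean of ≥3 independent experiments in triplicate.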

T98G [2] = test: Cytotoxicity against human T98G cells assessed as cell killing at 10 uM after 72 hrs by WST-1 assay relative to control; format: functional
Summary of the method: (§2)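 Maximal killing is the largest % loss of viability against 0.1% DMSO vehicle, read by WST-1 72 h after treatment, at the stated concentration. T98G/HepG2 grown in DMEM/10% FBS; patient-derived GBM grown in NeuroCult NSA with B-27, EGF and FGF2 (20 ng/mL each). Mean ± SEM of ≥3 independent experiments in triplicate.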

T98G [3] = test: Cytotoxicity against human T98G cells assessed as cell killing at 100 nM after 72 hrs by WST-1 assay relative to control; format: functional
Summary of the method: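 T98G human GBM cells (ATCC, STR-authenticated, under 6 months in culture) grown in DMEM with 10% FBS and penicillin/streptomycin, 37 °C, 5% CO2. Exposed to increasing compound concentrations in DMSO (0.1% final) for 72 h, then WST-1 viability read. Maximal killing is the largest % viability reduction versus vehicle over the concentrations tested. Mean of ≥3 independent experiments in triplicate.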

GBM [4] = test: Cytotoxicity against patient-derived classical GBM cells assessed as cell killing at 3 uM after 72 hrs by WST-1 assay relative to control; format: functional, Homo sapiens; summary of the method: as §2
GBM [5] = test: Cytotoxicity against patient-derived proneural GBM cells after 72 hrs by WST-1 assay; format: functional, cell-based; conditions: Homo sapiens; summary of the method: as §1
GBM [6] = test: Cytotoxicity against patient-derived mesenchymal GBM cells after 72 hrs by WST-1 assay; format: functional, cell-based; conditions: Homo sapiens; summary of the method: as §1
HT-29 = test: Cytotoxicity against human HT-29 cells after 48 hrs by sulforhodamine B assay; format: functional, cell-based
[7] = Induction of bovine brain microtubule destabilization assessed as increase in free tubulin levels after 15 mins by Coomassie G-250 staining-based polyacrylamide gel electrophoresis method; set-up: species or system Bos taurus
Summary of the method: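 Bovine brain tubulin purified, polymerized into MTs and sheared. Sheared MTs incubated with compound at 37 °C for 15 min, then centrifuged 10 min at 42,000 rpm at 37 °C. Supernatant (free tubulin) and pellet (MT) run on polyacrylamide gels. EC50 from representative experiments repeated three times.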

HepG2 [8] = test: Cytotoxicity against human HepG2 cells after 72 hrs by WST-1 assay; format: functional, cell-based; conditions: HepG2, 72 h; summary of the method: as §1
Bos taurus [9] = organism: Bos taurus; test: Inhibition of [3H]colchicine binding to bovine brain tubulin at 5 uM after 1 hr liquid scintillation counting assay relative to control
HepG2 [10] = test: Cytotoxicity against human HepG2 cells assessed as cell killing at 5.6 uM after 72 hrs by WST-1 assay relative to control; format: functional; summary of the method: as §2
[11] = Inhibition of bovine brain t in presence of 0.4 mM GTP; set-up: species or system Bos taurus
SF-295 = test: Cytotoxicity against human SF295 cells after 48 hrs by sulforhodamine B assay; format: functional, cell-based
GBM [12] = test: Cytotoxicity against patient-derived classical GBM cells after 72 hrs by WST-1 assay; format: functional, cell-based; conditions: Homo sapiens; summary of the method: as §1
HCC 2998 = test: Cytotoxicity against human HCC2998 cells after 48 hrs by sulforhodamine B assay; format: functional, cell-based
GBM [13] = test: Cytotoxicity against patient-derived mesenchymal GBM cells assessed as cell killing at 1 uM after 72 hrs by WST-1 assay relative to control; format: functional, Homo sapiens; summary of the method: as §2
COLO 205 = test: Cytotoxicity against human COLO205 cells after 48 hrs by sulforhodamine B assay; format: functional, cell-based
SF-539 = test: Cytotoxicity against human SF539 cells after 48 hrs by sulforhodamine B assay; format: functional, cell-based
GBM [14] = test: Cytotoxicity against patient-derived mesenchymal GBM cells assessed as cell killing at 10 uM after 72 hrs by WST-1 assay relative to control; format: functional, Homo sapiens
Summary of the method: (§3)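 Patient-derived GBM cells come from freshly resected WHO grade IV tumours. They are subtyped proneural, classical or mesenchymal and kept in NeuroCult NSA medium with B-27, 20 ng/mL EGF and 20 ng/mL FGF2. Cells were treated with increasing compound concentrations (DMSO 0.1% final). Viability was read by WST-1 after 72 h. Maximal killing is the largest % reduction versus vehicle. Mean of ≥3 independent experiments in triplicate.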

GBM [15] = test: Cytotoxicity against patient-derived proneural GBM cells assessed as cell killing at 5.6 uM after 72 hrs by WST-1 assay relative to control; format: functional, Homo sapiens; summary of the method: as §3
GBM [16] = test: Cytotoxicity against patient-derived classical GBM cells assessed as cell killing at 5.6 uM after 72 hrs by WST-1 assay relative to control; format: functional, Homo sapiens; summary of the method: as §3
T98G [17] = test: Cytotoxicity against human T98G cells assessed as cell killing at 1 uM after 72 hrs by WST-1 assay relative to control; format: functional; summary of the method: as §2
GBM [18] = test: Cytotoxicity against patient-derived proneural GBM cells assessed as cell killing at 1 uM after 72 hrs by WST-1 assay relative to control; format: functional, Homo sapiens; summary of the method: as §2
HepG2 [19] = test: Cytotoxicity against human HepG2 cells assessed as cell killing at 0.6 uM after 72 hrs by WST-1 assay relative to control; format: functional; summary of the method: as §2
Bos taurus [20] = organism: Bos taurus; test: Inhibition of [3H]colchicine binding to bovine brain tubulin at 1 uM after 1 hr liquid scintillation counting assay relative to control
GBM [21] = test: Cytotoxicity against patient-derived classical GBM cells assessed as cell killing at 1 uM after 72 hrs by WST-1 assay relative to control; format: functional, Homo sapiens; summary of the method: as §2
T98G [22] = test: Cytotoxicity against human T98G cells assessed as cell killing at 3 uM after 72 hrs by WST-1 assay relative to control; format: functional; summary of the method: as §2
GBM [23] = test: Cytotoxicity against patient-derived mesenchymal GBM cells assessed as cell killing at 3 uM after 72 hrs by WST-1 assay relative to control; format: functional, Homo sapiens; summary of the method: as §2
HepG2 [24] = test: Cytotoxicity against human HepG2 cells assessed as cell killing at 10 uM after 72 hrs by WST-1 assay relative to control; format: functional; summary of the method: as §2

CCn1c2ccccc2c2cc(C(=O)c3cccc4ccccc34)ccc21
EC50 (T98G [1]): 1700 nM
%max (T98G [2]): 72%

Cc1ccc(C(=O)n2c3ccccc3c3ccccc32)c2ccccc12
EC50 (T98G [1]): 957 nM
%max (T98G [2]): 89.1%

CCn1c2ccccc2c2cc(C(=O)c3cccc4c3NCCC4)ccc21
EC50 (T98G [1]): > 10000 nM
%max (T98G [3]): -18%

CCn1c2ccccc2c2cc(C(=O)c3ccc(C)c4ccccc34)ccc21
%max (GBM [4]): 47.9%
EC50 (GBM [5]): 542 nM
EC50 (GBM [6]): 268 nM
Activity (HT-29): Active
EC50 (T98G [1]): 87 nM
EC50 [7]: 2100 nM
EC50 (HepG2 [8]): 1690 nM
inhibition (Bos taurus [9]): 53%
%max (HepG2 [10]): 25%
IC50 [11]: 1400 nM
Activity (SF-295): Active
EC50 (GBM [12]): 698 nM
%max (T98G [2]): 45.3%
Activity (HCC 2998): Active
%max (GBM [13]): 64.3%
Activity (COLO 205): Active
Activity (SF-539): Active

CCn1c2ccccc2c2cc(C(=O)Cc3ccccc3)ccc21
EC50 (T98G [1]): > 10000 nM
%max (T98G [2]): 14%

CCn1c2ccccc2c2cc(C(=O)N3CCCc4ccccc43)ccc21
EC50 (GBM [5]): 613 nM
%max (GBM [14]): 97.2%
EC50 (GBM [6]): 1820 nM
EC50 (T98G [1]): 757 nM
EC50 [7]: 5300 nM
%max (GBM [15]): 98.9%
%max (GBM [16]): 98.6%
inhibition (Bos taurus [9]): 41%
%max (HepG2 [10]): 8.3%
IC50 [11]: 4400 nM
EC50 (GBM [12]): 846 nM
%max (T98G [17]): 89%

CCn1c2ccccc2c2cc(C(=O)c3cccc4ncccc34)ccc21
%max (GBM [18]): 44.8%
%max (HepG2 [19]): 28.6%
EC50 (GBM [5]): 316 nM
EC50 (GBM [6]): 335 nM
Activity (HT-29): Active
EC50 (T98G [1]): 184 nM
EC50 [7]: 3400 nM
inhibition (Bos taurus [20]): 61%
EC50 (HepG2 [8]): 66 nM
inhibition (Bos taurus [9]): 91%
IC50 [11]: 890 nM
Activity (SF-295): Active
%max (GBM [21]): 53.9%
EC50 (GBM [12]): 407 nM
%max (T98G [17]): 74.4%
Activity (HCC 2998): Active
%max (GBM [13]): 58.9%
Activity (COLO 205): Active
Activity (SF-539): Active

CCn1c2ccccc2c2cc(C(=O)c3ccc(C)cc3)ccc21
EC50 (T98G [1]): 993 nM
%max (T98G [22]): 83.6%

CCn1c2ccccc2c2cc(C(O)c3ccc(C)c4ccccc34)ccc21 (centres undefined)
%max (GBM [23]): 50.6%
%max (GBM [4]): 56%
%max (GBM [18]): 44%
EC50 (GBM [5]): 630 nM
EC50 (GBM [6]): 386 nM
Activity (HT-29): Active
EC50 (T98G [1]): 560 nM
EC50 [7]: 6400 nM
EC50 (HepG2 [8]): 101 nM
%max (HepG2 [24]): 30.8%
inhibition (Bos taurus [9]): 70%
IC50 [11]: 1600 nM
Activity (SF-295): Active
%max (T98G [22]): 72.8%
EC50 (GBM [12]): 633 nM
Activity (HCC 2998): Active
Activity (COLO 205): Active
Activity (SF-539): Active

CCn1c2ccc(C(=O)c3ccc(C)c4ccccc34)cc2c2ccc(OC)cc21
EC50 (T98G [1]): 2600 nM
%max (T98G [2]): 71.6%

CCn1c2ccccc2c2cc(C(=O)N3CCN(C)CC3)ccc21
EC50 (T98G [1]): > 10000 nM
%max (T98G [2]): 13.2%

CCCn1c2ccccc2c2cc(C(=O)c3ccc(C)c4ccccc34)ccc21
EC50 (T98G [1]): > 10000 nM
%max (T98G [2]): 16.3%

CCn1c2ccccc2c2cc(C(=S)c3ccc(C)c4ccccc34)ccc21
EC50 (T98G [1]): > 10000 nM
%max (T98G [22]): -17%

CCn1c2ccccc2c2cc(C(=O)c3ccc(Cl)cc3)ccc21
EC50 (T98G [1]): 1500 nM
%max (T98G [2]): 71.1%

CCn1c2c(c3ccccc31)CN(C(=O)c1ccc(C)c3ccccc13)CC2
EC50 (T98G [1]): > 10000 nM
%max (T98G [22]): 45.1%

CCn1c2ccccc2c2cc(C(=O)c3ccc(F)cc3)ccc21
EC50 (T98G [1]): 8000 nM
%max (T98G [2]): 54.8%

CCn1c2ccccc2c2cc(C(=O)c3cccc4cccnc34)ccc21
EC50 (T98G [1]): 8800 nM
%max (T98G [2]): 60%

Cc1ccc(C(=O)c2ccc3c(c2)c2ccccc2n3CC(F)(F)F)c2ccccc12
EC50 (T98G [1]): 5600 nM
%max (T98G [2]): 35.6%
